Source: ChEMBL document CHEMBL1287642, “Synthesis, antiviral activity and cytotoxicity evaluation of Schiff bases of some 2-phenyl quinazoline-4(3)H-ones” (Eur J Med Chem, 2010)
≈ marks a conversion by molar mass, not a printed value.

Assays:
[1] = Cytotoxicity against human HEL cells assessed as minimum concentration required to cause microscopically detectable alteration after 2 days; type: cell-based; details: read-out: Activity
[2] = system: Human alphaherpesvirus 1; experiment: Antiviral activity against Herpes simplex virus-1 KOS infected in human HEL cells assessed as protection against virus-induced cytopathogenicity after 2 days; type: functional, organism-based; details: Human alphaherpesvirus 1, KOS, 48 h
[3] = system: Human alphaherpesvirus 2; experiment: Antiviral activity against Herpes simplex virus-2 G infected in human HEL cells assessed as protection against virus-induced cytopathogenicity after 2 days; type: functional, organism-based; details: Human alphaherpesvirus 2, strain G, 48 h
[4] = system: Vesicular stomatitis virus; experiment: Antiviral activity against Vesicular stomatitis virus infected in human HEL cells assessed as protection against virus-induced cytopathogenicity after 2 days; type: functional, organism-based; details: 48 h
[5] = system: Human alphaherpesvirus 1; experiment: Antiviral activity against acyclovir-resistant TK deficient Herpes simplex virus-1 KOS infected in human HEL cells assessed as protection against virus-induced cytopathogenicity after 2 days; type: functional, organism-based; details: Human alphaherpesvirus 1, KOS, 48 h
[6] = Cytotoxicity against african green monkey Vero cells assessed as minimum concentration required to cause microscopically detectable alteration after 2 days; type: cell-based; details: chlorocebus sabaeus, read-out: Activity
[7] = system: Human respirovirus 3; experiment: Antiviral activity against Para influenza-3 virus infected in african green monkey Vero cells assessed as protection against virus-induced cytopathogenicity after 2 days; type: functional, organism-based; details: Human respirovirus 3, Vero, 48 h
[8] = system: Mammalian orthoreovirus 1; experiment: Antiviral activity against Reovirus-1 infected in african green monkey Vero cells assessed as protection against virus-induced cytopathogenicity after 2 days; type: functional, organism-based; details: Mammalian orthoreovirus 1, Vero, 48 h
[9] = system: Sindbis virus; experiment: Antiviral activity against Sindbis virus infected in african green monkey Vero cells assessed as protection against virus-induced cytopathogenicity after 2 days; type: functional, organism-based; details: 48 h
[10] = system: Coxsackievirus B4; experiment: Antiviral activity against Coxsackie virus B4 infected in african green monkey Vero cells assessed as protection against virus-induced cytopathogenicity after 2 days; type: functional, organism-based; details: Enterovirus B, 48 h
[11] = system: Punta Toro virus; experiment: Antiviral activity against Punta Toro virus infected in african green monkey Vero cells assessed as protection against virus-induced cytopathogenicity after 2 days; type: functional, organism-based; details: 48 h
[12] = Cytotoxicity against cat CRFK cells by MTS assay; type: cell-based, Felis catus; details: crfk
How it was run: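 In uninfected CRFK cells, the 50% cytotoxic concentration was derived from cell viability measured by the colorimetric formazan-based MTS assay.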

[13] = system: Feline infectious peritonitis virus; experiment: Antiviral activity against Feline coronavirus FIPV infected in cat CRFK cells assessed as protection against virus-induced cytopathogenicity after 2 days by MTS assay; type: functional, cell-based; details: Alphacoronavirus 1, CRFK, 48 h
[14] = system: Felid alphaherpesvirus 1; experiment: Antiviral activity against Feline herpes virus infected in cat CRFK cells assessed as protection against virus-induced cytopathogenicity after 2 days by MTS assay; type: functional, organism-based; details: Felid alphaherpesvirus 1, CRFK, 48 h
[15] = Cytotoxicity against human HeLa cells assessed as minimum concentration required to cause microscopically detectable alteration after 2 days; type: cell-based; details: read-out: Activity
[16] = system: Vesicular stomatitis virus; experiment: Antiviral activity against Vesicular stomatitis virus infected in human HeLa cells assessed as protection against virus-induced cytopathogenicity after 2 days; type: functional, organism-based; details: 48 h
[17] = system: Coxsackievirus B4; experiment: Antiviral activity against Coxsackie virus B4 infected in human HeLa cells assessed as protection against virus-induced cytopathogenicity after 2 days; type: functional, organism-based; details: Enterovirus B, 48 h
[18] = system: Respiratory syncytial virus; experiment: Antiviral activity against Respiratory syncytial virus infected in human HeLa cells assessed as protection against virus-induced cytopathogenicity after 2 days; type: functional, organism-based; details: 48 h
[19] = system: Influenza A virus; experiment: Antiviral activity against influenza A virus H1N1 infected in MDCK cells assessed as protection against virus-induced cytopathogenicity at 100 ug/ml after 2 days; type: functional, organism-based
How it was run: (§1)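 Infected MDCK cells were treated. […] N.A. means not active at the highest concentration tested or at a subtoxic concentration.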

[20] = system: Influenza A virus; experiment: Antiviral activity against Influenza A virus H3N2 infected in MDCK cells assessed as protection against virus-induced cytopathogenicity at 100 ug/ml after 2 days; type: functional, organism-based; how it was run: as §1
[21] = system: Influenza B virus; experiment: Antiviral activity against influenza B virus infected in MDCK cells assessed as protection against virus-induced cytopathogenicity at 100 ug/ml after 2 days; type: functional, organism-based; how it was run: as §1
[22] = system: MDCK; experiment: Cytotoxicity against MDCK cells by MTS assay; type: cell-based, Canis lupus familiaris; details: dog, mdck
How it was run: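 In Madin Darby canine kidney cells, the 50% cytotoxic concentration was derived from cell viability measured by the colorimetric formazan-based MTS assay.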

[23] = Cytotoxicity against MDCK cells assessed as minimum concentration required to cause microscopically detectable alteration after 2 days; type: cell-based, Canis lupus familiaris; details: dog, read-out: Activity
[24] = system: Influenza A virus; experiment: Antiviral activity against influenza A virus H1N1 infected in MDCK cells assessed as cell viability at 100 ug/ml after 2 days by MTS assay; type: functional, organism-based
[25] = system: Influenza A virus; experiment: Antiviral activity against Influenza A virus H3N2 infected in MDCK cells assessed as cell viability at 100 ug/ml after 2 days by MTS assay; type: functional, organism-based
[26] = system: Influenza B virus; experiment: Antiviral activity against influenza B virus infected in MDCK cells assessed as cell viability at 100 ug/ml after 2 days by MTS assay; type: functional, organism-based

Row | SMILES | MCC at 48 h [1] [µg/mL] | EC50 [2] [µg/mL] | EC50 [3] [µg/mL] | EC50 [4] [µg/mL] | EC50 [5] [µg/mL] | MCC at 48 h [6] [µg/mL] | EC50 [7] [µg/mL] | EC50 [8] [µg/mL] | EC50 [9] [µg/mL] | EC50 [10] [µg/mL] | EC50 [11] [µg/mL] | CC50 [12] [µg/mL] | EC50 [13] [µg/mL] | EC50 [14] [µg/mL] | MCC at 48 h [15] [µg/mL] | EC50 [16] [µg/mL] | EC50 [17] [µg/mL] | EC50 [18] [µg/mL] | EC50 [19] | EC50 [20] | also measured
1 | C/C(=N\n1c(-c2ccccc2)nc2ccccc2c1=O)c1ccccc1 | > 100 | > 100 | > 100 | > 100 | > 100 | 100 | > 20 | > 20 | > 20 | > 20 | > 20 | 2.6 (≈ 7.66 µM) | > 0.8 | > 0.8 | > 100 | > 100 | > 100 | > 100 | Not Active | Not Active | EC50 [21]: Not Active; CC50 [22]: > 100 µg/mL; MCC at 48 h [23]: 100 µg/mL; EC50 [24]: Not Active; EC50 [25]: Not Active; EC50 [26]: Not Active
2 | C/C(=N\n1c(-c2ccccc2)nc2ccccc2c1=O)c1ccc(O)cc1 | > 100 | > 100 | > 100 | > 100 | > 100 | 100 | > 100 | > 100 | > 100 | > 100 | > 100 | > 100 | > 100 | > 100 | > 100 | > 100 | > 100 | > 100 | Not Active | Not Active | EC50 [21]: Not Active; CC50 [22]: > 100 µg/mL; MCC at 48 h [23]: > 100 µg/mL; EC50 [24]: Not Active; EC50 [25]: Not Active; EC50 [26]: Not Active
3 | COc1ccccc1/C=N/n1c(-c2ccccc2)nc2ccccc2c1=O | 100 | > 20 | > 20 | > 20 | > 20 | 100 | > 20 | > 20 | > 20 | > 20 | > 20 | 14.4 (≈ 40.5 µM) | > 4 | > 4 | 20 | > 4 | > 4 | > 4 | Not Active | Not Active | EC50 [21]: Not Active; CC50 [22]: 12.4 µg/mL (≈ 34.9 µM); MCC at 48 h [23]: 20 µg/mL; EC50 [24]: Not Active; EC50 [25]: Not Active; EC50 [26]: Not Active
